Experimental findings from ChEMBL document CHEMBL5696442, “Discovery of type II inhibitors of TGFβ-activated kinase 1 (TAK1) and mitogen-activated protein kinase kinase kinase kinase 2 (MAP4K2)” (J Med Chem, 2015) are described below.

Assay [1] concerns the target Phosphatidylinositol 4-kinase beta (Homo sapiens) (UniProt Q9UBF8). The experiment in a line: Inhibition of PI4KB ATP labeling site harbouring VPHTQAVVLNSKDKAPYLIYVEVLECENFDTTSVPAR in human Huh-7 cell lysate at 1 uM by KiNativ Profiling analysis relative to control. The assay is classed as subcellular.
For assay [2], the target named is Peripheral plasma membrane protein CASK (Homo sapiens) (UniProt O14936). The experiment in a line: Inhibition of CASK Lys1 labeling site in human Huh-7 cell lysate at 1 uM by KiNativ Profiling analysis relative to control.
Assay [3] has as its target Mitogen-activated protein kinase 8 (Homo sapiens, UniProt P45983). The experiment in a line: Inhibition of JNK1 Lys2 labeling site in human Huh-7 cells at 1 uM by KiNativ Profiling analysis relative to control. The assay is classed as cell-based.
Assay [4] concerns the target T1, Mitogen-activated protein kinase kinase kinase 7 (Homo sapiens) (UniProt O43318).
T1 sequence (whole entry): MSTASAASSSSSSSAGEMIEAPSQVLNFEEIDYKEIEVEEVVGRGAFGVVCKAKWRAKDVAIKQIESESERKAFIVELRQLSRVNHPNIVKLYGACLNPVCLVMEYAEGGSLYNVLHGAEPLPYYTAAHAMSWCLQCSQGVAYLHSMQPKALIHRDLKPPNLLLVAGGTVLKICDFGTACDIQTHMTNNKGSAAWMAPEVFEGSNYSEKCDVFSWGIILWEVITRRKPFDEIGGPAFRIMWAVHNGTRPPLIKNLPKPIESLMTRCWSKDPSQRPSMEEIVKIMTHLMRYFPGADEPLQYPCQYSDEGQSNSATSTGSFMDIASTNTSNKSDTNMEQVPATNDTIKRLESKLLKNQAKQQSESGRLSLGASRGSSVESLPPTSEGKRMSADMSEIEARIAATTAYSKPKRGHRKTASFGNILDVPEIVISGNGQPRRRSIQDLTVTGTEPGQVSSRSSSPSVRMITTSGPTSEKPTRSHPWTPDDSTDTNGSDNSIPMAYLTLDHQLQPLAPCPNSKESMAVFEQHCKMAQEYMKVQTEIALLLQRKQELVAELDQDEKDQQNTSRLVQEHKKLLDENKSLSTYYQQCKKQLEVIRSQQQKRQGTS
The experiment in a line: Inhibition of TAK1 (unknown origin) at 1 uM by Ambit Kinomescan binding assay relative to control; values are per cent of control.

For assay [5], the target named is Ribosomal protein S6 kinase alpha-3 (Homo sapiens) (UniProt P51812). The experiment in a line: Inhibition of RSK2 domain1 Lys2 labeling site harbouring DLKPENILLDEEGHIKLTDFGLSK in human A-375 cells at 5 uM by KiNativ Profiling analysis relative to control. In kind it is cell-based. In short, it runs like this:
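Live A375 melanoma cells treated with compound at 5 or 0.5 μM, then lysed. Lysate kinases were labeled with a lysine-reactive ATP or ADP-biotin probe. Inhibition was read as protection of labeling sites from the probe.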

Assay [6] addresses Cyclin-dependent kinase 16 (Homo sapiens) (UniProt Q00536). The experiment in a line: Inhibition of PCTK1 (unknown origin) at 1 uM by Ambit Kinomescan binding assay relative to control.
The target of assay [7] is SRSF protein kinase 3 (Homo sapiens) (UniProt Q9UPE1). The experiment in a line: Inhibition of SRPK3 (unknown origin) at 10 uM by Ambit Kinomescan binding assay.
Assay [8] deals with Receptor-type tyrosine-protein kinase FLT3 (Homo sapiens), P36888 [N841I]. The experiment in a line: Inhibition of FLT3 N841I mutant (unknown origin) at 10 uM by Ambit Kinomescan binding assay relative to control.
In assay [9] the target is T2, Dual specificity mitogen-activated protein kinase kinase 6 (Homo sapiens) (UniProt P52564).
T2 sequence (whole entry): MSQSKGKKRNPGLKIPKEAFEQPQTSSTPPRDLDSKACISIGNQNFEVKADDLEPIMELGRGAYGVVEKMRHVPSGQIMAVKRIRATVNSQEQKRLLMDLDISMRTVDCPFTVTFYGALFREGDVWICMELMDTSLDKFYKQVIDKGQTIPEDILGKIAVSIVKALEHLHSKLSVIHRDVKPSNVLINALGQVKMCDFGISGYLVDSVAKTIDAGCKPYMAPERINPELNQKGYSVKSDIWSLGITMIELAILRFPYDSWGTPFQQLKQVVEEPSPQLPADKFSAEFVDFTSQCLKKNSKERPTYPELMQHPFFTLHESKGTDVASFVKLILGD
The experiment in a line: Inhibition of MAP2K6 Lys1 labeling site in human A-375 cells at 0.5 uM by KiNativ Profiling analysis relative to control. In kind it is cell-based.

Assay [10] addresses Serine/threonine-protein kinase ATR (Homo sapiens) (UniProt Q13535). The experiment in a line: Inhibition of ATR ATP labeling site in human A-375 cells at 5 uM by KiNativ Profiling analysis relative to control. The assay is classed as cell-based.
Assay [11] concerns the target TRAF2 and NCK-interacting protein kinase (Homo sapiens) (UniProt Q9UKE5). The experiment in a line: Inhibition of ZC2 Lys2 labeling site in human A-375 cells at 5 uM by KiNativ Profiling analysis relative to control. The assay is classed as cell-based.
Assay [12] concerns the target T3, Interleukin-1 receptor-associated kinase 4 (Homo sapiens) (UniProt Q9NWZ3).
T3 sequence (whole entry): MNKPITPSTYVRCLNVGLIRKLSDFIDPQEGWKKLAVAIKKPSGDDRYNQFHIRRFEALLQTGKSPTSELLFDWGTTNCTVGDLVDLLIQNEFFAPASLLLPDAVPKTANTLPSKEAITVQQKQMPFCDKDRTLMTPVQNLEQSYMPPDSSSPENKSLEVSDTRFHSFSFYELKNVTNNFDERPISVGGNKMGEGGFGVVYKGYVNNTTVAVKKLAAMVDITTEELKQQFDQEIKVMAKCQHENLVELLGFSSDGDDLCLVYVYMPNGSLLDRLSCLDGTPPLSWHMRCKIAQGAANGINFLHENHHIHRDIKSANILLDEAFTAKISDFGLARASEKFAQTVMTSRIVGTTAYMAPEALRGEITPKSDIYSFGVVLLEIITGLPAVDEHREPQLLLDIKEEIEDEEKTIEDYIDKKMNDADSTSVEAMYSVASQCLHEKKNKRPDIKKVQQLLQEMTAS
The experiment in a line: Inhibition of IRAK4 K2 labeling site in human Huh-7 cells at 10 uM by KiNativ Profiling analysis relative to control. The assay is classed as cell-based.

Activity calls are given as the source filed them. The calls are words filed in the database; no cut-off is given here.

Sequence of TRAF2 and NCK-interacting protein kinase (Homo sapiens) (Q9UKE5 whole entry, looked up): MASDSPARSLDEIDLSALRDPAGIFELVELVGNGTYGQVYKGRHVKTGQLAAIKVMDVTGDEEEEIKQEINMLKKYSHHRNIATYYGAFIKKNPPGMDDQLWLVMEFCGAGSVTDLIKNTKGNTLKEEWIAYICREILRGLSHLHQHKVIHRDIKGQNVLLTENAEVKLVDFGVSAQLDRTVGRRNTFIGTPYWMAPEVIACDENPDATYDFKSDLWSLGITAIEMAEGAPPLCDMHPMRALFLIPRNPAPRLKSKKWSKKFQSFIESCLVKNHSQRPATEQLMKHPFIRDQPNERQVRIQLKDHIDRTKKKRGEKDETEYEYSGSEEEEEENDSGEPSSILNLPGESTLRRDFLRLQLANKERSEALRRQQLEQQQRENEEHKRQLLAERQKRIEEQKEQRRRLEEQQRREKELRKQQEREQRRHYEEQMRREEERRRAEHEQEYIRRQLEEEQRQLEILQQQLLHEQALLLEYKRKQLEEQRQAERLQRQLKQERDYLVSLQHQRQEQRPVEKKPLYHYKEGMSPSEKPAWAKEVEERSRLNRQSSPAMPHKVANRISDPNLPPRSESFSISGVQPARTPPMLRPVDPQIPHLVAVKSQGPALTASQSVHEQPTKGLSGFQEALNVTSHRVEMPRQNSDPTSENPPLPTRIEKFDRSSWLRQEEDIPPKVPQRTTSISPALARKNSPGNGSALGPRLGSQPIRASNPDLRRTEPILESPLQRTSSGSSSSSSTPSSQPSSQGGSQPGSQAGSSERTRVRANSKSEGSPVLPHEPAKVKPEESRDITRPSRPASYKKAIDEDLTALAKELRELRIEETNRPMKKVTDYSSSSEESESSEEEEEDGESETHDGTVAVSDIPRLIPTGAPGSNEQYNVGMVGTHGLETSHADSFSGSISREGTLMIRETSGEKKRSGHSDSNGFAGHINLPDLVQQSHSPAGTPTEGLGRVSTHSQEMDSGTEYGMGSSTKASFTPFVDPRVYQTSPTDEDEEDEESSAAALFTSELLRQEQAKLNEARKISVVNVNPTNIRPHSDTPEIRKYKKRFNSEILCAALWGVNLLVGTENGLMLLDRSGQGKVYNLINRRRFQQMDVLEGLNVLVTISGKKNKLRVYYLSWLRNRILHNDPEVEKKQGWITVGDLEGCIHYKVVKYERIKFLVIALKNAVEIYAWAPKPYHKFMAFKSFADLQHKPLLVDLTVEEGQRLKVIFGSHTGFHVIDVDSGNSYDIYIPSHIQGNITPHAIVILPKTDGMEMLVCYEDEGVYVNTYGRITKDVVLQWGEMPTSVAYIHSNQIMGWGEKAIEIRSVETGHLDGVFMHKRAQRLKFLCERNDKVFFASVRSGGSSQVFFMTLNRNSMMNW
Sequence of Phosphatidylinositol 4-kinase beta (Homo sapiens) (Q9UBF8 2-816 limits assumed): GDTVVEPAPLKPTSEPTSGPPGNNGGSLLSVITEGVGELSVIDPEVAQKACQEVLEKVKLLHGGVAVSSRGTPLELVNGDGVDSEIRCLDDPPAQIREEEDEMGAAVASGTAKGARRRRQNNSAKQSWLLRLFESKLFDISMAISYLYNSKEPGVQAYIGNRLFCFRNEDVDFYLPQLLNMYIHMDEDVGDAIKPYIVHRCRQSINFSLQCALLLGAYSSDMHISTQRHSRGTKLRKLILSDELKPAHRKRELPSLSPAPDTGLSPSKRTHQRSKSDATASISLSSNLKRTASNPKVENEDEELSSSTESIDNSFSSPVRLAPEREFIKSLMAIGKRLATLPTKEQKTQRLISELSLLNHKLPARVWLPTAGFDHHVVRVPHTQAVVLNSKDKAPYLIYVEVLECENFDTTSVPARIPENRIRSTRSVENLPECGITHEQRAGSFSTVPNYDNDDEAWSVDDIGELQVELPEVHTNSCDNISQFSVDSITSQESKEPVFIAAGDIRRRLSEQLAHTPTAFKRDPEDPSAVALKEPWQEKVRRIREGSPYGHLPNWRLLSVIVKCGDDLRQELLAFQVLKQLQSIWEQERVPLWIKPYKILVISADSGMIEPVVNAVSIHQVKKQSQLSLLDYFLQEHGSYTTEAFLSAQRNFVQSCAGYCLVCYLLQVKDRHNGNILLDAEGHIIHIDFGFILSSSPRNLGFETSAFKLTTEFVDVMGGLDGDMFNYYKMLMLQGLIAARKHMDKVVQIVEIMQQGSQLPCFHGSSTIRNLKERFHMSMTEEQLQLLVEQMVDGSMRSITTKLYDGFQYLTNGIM
Sequence of Peripheral plasma membrane protein CASK (Homo sapiens) (O14936 whole entry, looked up): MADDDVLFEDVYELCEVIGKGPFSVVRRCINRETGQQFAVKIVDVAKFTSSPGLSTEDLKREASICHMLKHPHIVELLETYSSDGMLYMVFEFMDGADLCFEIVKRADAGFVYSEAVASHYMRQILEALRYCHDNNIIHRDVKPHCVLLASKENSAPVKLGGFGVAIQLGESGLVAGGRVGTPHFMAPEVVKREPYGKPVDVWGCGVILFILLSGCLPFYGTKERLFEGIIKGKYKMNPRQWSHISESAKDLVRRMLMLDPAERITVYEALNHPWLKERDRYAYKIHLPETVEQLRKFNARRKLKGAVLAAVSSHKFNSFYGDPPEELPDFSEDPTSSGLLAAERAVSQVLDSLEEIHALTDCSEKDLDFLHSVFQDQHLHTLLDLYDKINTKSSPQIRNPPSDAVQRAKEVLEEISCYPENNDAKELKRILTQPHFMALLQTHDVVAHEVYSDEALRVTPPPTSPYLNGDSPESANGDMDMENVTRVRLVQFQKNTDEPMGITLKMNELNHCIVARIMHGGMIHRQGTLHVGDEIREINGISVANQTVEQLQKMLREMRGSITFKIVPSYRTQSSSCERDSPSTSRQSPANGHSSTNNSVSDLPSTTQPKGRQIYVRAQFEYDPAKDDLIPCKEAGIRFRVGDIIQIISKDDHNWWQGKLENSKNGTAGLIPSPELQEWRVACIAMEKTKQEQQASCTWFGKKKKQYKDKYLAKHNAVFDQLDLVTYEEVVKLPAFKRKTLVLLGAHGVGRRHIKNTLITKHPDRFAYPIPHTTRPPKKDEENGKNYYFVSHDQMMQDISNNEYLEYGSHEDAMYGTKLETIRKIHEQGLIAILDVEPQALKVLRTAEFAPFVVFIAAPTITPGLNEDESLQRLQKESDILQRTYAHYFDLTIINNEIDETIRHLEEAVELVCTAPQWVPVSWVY
Sequence of Cyclin-dependent kinase 16 (Homo sapiens) (Q00536 whole entry): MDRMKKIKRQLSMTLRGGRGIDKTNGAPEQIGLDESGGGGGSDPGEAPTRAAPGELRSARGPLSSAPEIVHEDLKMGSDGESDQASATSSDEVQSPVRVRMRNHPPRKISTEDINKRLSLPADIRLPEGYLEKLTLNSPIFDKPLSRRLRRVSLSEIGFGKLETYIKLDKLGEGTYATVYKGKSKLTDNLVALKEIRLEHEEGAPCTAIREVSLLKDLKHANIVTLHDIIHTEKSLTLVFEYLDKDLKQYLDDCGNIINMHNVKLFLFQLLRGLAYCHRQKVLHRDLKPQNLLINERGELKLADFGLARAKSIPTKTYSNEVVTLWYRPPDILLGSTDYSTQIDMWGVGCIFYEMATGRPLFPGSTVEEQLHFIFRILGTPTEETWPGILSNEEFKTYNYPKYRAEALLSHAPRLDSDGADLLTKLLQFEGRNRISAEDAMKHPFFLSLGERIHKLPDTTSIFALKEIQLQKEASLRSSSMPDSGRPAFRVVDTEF
Sequence of Ribosomal protein S6 kinase alpha-3 (Homo sapiens) (P51812 whole entry, the tested form may be a part): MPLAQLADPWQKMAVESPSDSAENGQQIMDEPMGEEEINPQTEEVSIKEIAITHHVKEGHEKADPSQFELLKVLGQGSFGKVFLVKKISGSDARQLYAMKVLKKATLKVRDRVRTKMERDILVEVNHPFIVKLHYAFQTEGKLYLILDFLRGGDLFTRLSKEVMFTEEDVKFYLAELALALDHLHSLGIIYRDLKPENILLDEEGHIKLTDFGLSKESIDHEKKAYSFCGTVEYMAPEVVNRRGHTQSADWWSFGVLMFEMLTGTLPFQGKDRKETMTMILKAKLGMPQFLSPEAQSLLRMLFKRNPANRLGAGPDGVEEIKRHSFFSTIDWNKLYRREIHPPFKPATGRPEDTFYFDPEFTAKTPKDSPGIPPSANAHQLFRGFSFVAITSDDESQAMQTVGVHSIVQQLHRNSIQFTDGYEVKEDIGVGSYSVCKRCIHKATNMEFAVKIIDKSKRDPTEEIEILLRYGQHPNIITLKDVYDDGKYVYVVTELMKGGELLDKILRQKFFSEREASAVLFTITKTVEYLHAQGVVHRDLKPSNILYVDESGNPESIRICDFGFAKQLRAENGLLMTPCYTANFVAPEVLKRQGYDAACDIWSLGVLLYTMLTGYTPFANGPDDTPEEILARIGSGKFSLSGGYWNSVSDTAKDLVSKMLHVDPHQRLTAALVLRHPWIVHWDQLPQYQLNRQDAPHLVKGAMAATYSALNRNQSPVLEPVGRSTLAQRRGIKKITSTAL
Sequence of SRSF protein kinase 3 (Homo sapiens) (Q9UPE1 whole entry): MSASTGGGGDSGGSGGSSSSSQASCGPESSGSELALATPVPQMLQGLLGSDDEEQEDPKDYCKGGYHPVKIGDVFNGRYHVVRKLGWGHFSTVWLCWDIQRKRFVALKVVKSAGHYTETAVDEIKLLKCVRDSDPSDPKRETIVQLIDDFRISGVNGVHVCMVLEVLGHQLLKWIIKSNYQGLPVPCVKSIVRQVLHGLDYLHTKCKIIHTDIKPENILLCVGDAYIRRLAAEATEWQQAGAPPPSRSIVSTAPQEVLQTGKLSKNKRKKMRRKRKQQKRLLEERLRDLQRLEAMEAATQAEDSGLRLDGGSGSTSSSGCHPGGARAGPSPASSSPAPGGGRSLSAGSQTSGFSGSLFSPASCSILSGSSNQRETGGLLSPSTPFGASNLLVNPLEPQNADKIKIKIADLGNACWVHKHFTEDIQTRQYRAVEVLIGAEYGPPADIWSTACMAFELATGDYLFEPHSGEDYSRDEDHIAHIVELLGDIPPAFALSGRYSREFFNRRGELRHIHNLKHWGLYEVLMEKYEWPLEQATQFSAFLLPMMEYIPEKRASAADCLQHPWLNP

Turning to `CNc1cc(Oc2cc(C(=O)Nc3cc(N4CCN(C)CC4)cc(C(F)(F)F)c3)ccc2C)ncn1`, the inhibition (as a rule, the change of the read-out against control, counted positive when it falls) in assay [1] is -1%; in [2], -8.9%; in assay [3] it was 14.5%.
`CCN1CCN(Cc2ccc(NC(=O)c3ccc(C)c(/C=C/c4cnc5[nH]ccc5c4OC)c3)cc2C(F)(F)F)CC1` had a percent of control in [4] of 1.2%. Also, the inhibition was -4.9% in assay [5] and 100% in assay [6].
As to `CCN1CCN(Cc2ccc(NC(=O)c3ccc(C)c(Oc4ccnc5[nH]ccc45)c3)cc2C(F)(F)F)CC1`, the inhibition entry in assay [7] was “inactive”. Also, the inhibition in assay [8] was 0%; in assay [9], 4.5%; in [10], -2.8%; in [11], 92.7%; in assay [12], 17.8%.
